Screens deposited in PubChem by Broad Institute.
FGF22 binding: binders of human FGF22 protein, primary screen, FGF22 synaptogenesis inhibitor project, biophysical, thermal shift, single point. activity (Tm shift, normalised), % at 9.99 µM. Fibroblast growth factor 22 (Homo sapiens), Q9HCT0. AID 651658, 2012. 340,000 tested, 1.5% active. recombinant FGF22 thermal shift, SYPRO orange fluorescence; percent of sucrose octasulfate shift, DMSO zero;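 active = mean Tm shift, scaled 0 neutral to 100 positive control, at about 1.3% or above, every replicate too, limit read from the data; inconclusive = no clear call, values can overlap the other calls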
ERAP1 inh: human ERAP1 aminopeptidase inhibitors, primary screen, biochemical, single point, plate reader | recombinant ERAP1, Leu-AMC fluorescence, 60 min | inhibition, % at 10.7 µM | 340,000 tested, 0.15% active | AID 652197, 2013;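 active = mean replicate inhibition of at least 30%, or all replicates individually reaching that 30% level; inactive = mean below 30% and not every replicate reaching it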;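 also: 0% = neutral control wells and 100% = L-leucinethiol positive control wells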
Env fusion inh: inhibitors of HIV-1 Env-driven cell-cell fusion, primary screen, HeLa-JRFL effector, CEM21 target cells, luciferase. 360,000 tested, 1.1% active. inhibition, % at 12.3 µM;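 active = mean replicate inhibition score of at least 50 and every replicate individually at or above 50; inconclusive = only one of the two criteria met; inactive = mean below 50 and not all replicates reaching 50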;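 also: 0% = plate neutral controls and 100% = maraviroc near 300 nM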
PGC1a acetyl inh: inhibitors of PGC1a acetylation signal, primary screen, cell-based, U2OS, AlphaScreen, inhibitor mode; AlphaScreen anti-acetyl-lysine; with virally co-expressed GCN5 acetyltransferase; inhibition, % at 15.6 µM; AID 651687, 2012; 350,000 tested, 0.17% active;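 active = every replicate shows inhibition of at least 40%; inconclusive = mean inhibition at least 40% but some replicate below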;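 also: 0% = neutral control wells and 100% = positive control wells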
Cneo AK release: Cryptococcus neoformans cell lysis inducers, primary screen, AK release luminescence, single concentration | C. neoformans lysis, adenylate kinase release luminescence, 4 h; normalised: neutral wells 0, clomiphene wells 100 | lysis activity, % at 15 µM | 360,000 tested, 0.2% active;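 active = mean lysis activity across replicates of at least 80%, whatever share of replicates individually reach that level; inactive = mean lysis activity below 80%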
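Schedule: static 4 h at 37 °C with compound, 1 h detection; system: C. neoformans cells; benchmarks: Clomiphene as positive control; buffer or medium: fresh YPD medium; measure: luminescence rise reflecting yeast cell lysis; measured by: luminescent adenylate kinase detection reagent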
Ecoli rRNA inh: reduced GFP signal of wild-type E. coli, primary screen, bacterial rRNA inhibitor project, GFP/RFP fluorescence, OD600, single point. 350,000 tested, 1.6% active. E. coli WT GFP vs humanized-ribosome RFP mutants, 24 h; active compounds read low; DMSO median 0, no signal -100. AID 720706, 2013. GFP signal change (wild-type ribosome), % (concentration not given with the values);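 active = significant combined selectivity score with lowered wild-type GFP, culture density cut under 30%, mutant RFP and density less affected; inactive = any of these conditions unmet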
Active calls of the source: *; ? = inconclusive; / = not tested or not shown; [ ] = remark or other dose. A selection: hits, their analogues and other compounds. The true share with any hit is near 3.5%.

SMILES	FGF22 binding	ERAP1 inh	Env fusion inh	PGC1a acetyl inh	Cneo AK release	Ecoli rRNA inh
Cc1cccc(NC(=S)NC23CN4CN(CN(C4)C2)C3)c1C	44*	-2	8	/	/	5
Cc1ccc(NC(=S)NNC(=O)C2CC2c2ccc(C)cc2)cc1 (stereo not given)	/	/	-132	9	0	/
CC(=O)c1sc(NC(=O)CCCOc2ccc(Cl)cc2)nc1C	43*	5	0	/	/	17
CCOC(=O)C1=C(C(=O)OCC)C2N(Cc3ccc(Br)cc3)c3ccccc3[C@@]23C[C@@H](C(=O)OC)N(S(=O)(=O)c2cccs2)C3=N1 (stereo not given in full)	0	-1	59*	/	/	10
CC12C(=O)N(c3nccs3)C(=O)C1(C)C1CCC2O1 (stereo not given)	43*	0	/	3	-1	13
C[C@@H]1CN([C@H](C)CO)C(=O)c2c(c3ccccc3n2C)-c2ccccc2CO[C@@H]1CN(C)S(=O)(=O)c1cccc(F)c1	0	1	95*[16.7 µM]	-1	-1	2
CC(C)N(C(=O)COC(=O)[C@H](C)NC(N)=O)c1ccccc1	43*	-4	21	/	/	11
CSc1ccccc1CNc1nc(NCC2CC2)nc2ccsc12	0	1	56*	3	-1	-62
Nc1ccc(-c2nc3ccc(N)cc3[nH]2)cc1	0	-4	-25	/	/	-16
OCCNC(=S)Nc1cc(Cl)cc(Cl)c1	0	-7	4	-11	/	-22*
COCCSc1ccccc1C(=O)N1CCc2ccccc2C1	43*	1	-11	/	1	12
CC1CCCC(NC(=O)COC(=O)c2cc3ccccc3oc2=O)C1C (stereo not given)	0	2	/	5	-3	/
O=C(C[C@@H]1CC[C@@H]2[C@H](COC[C@@H](O)CN2C(=O)Nc2ccc(Cl)cc2)O1)NC1Cc2ccccc2C1	-1	0	/	-7	109*	-60
O=C(CCS(=O)(=O)Cc1ccccc1)NCCc1ccccc1	43*	2	-3	-10	/	9
O=C(Nc1ncc([N+](=O)[O-])s1)c1ccc2c(c1)OCO2	0	4	34	/	-4	-26
COc1cc(C)c(Cl)c(C)c1S(=O)(=O)NCc1cccnc1	/	/	-13	-3	1	/
CN(C)Cc1cc(C(C)(C)c2ccccc2)ccc1O	43*	1	/	4	/	-3
Cc1ccc(-c2nc(CS(=O)CC(=O)NCc3ccccn3)c(C)o2)cc1 (stereo not given)	0	1	26	-9	0	-2
N#CNC(=Nc1cccc(F)c1)SCc1cccc(F)c1	0	12	-29	/	/	-4
Nc1ccc(-c2cc(-c3cccc(N)c3)nc(-c3ccccc3)n2)cc1	0	-1	-14	-3	-6	2
O=C(Nc1ccc(F)c(Cl)c1)c1ccccc1	1	/	-22	6	-6	-37
Cc1ccc(CSc2nnc(CCNC(=O)OC(C)(C)C)o2)cc1	0	-2	3	3	-6	-25*
Cc1nc2nc(Cc3ccccc3)[nH]n2c(=O)c1Cl	/	/	/	-4	-1	/
COc1cccc(C=C2Cc3ccccc3C2=O)c1	0	-1	-23	/	/	-17*
O=C(NC1CC1)c1cc2cc3ccccc3nc2s1	0	-1	-108	7	-5	-21*
SMILES	FGF22 binding	ERAP1 inh	Env fusion inh	PGC1a acetyl inh	Cneo AK release	Ecoli rRNA inh
COc1ccc(C#Cc2ccc3c(c2)O[C@H](CN(C)C(C)=O)[C@H](C)CN([C@H](C)CO)S3(=O)=O)cc1	-1	2	13[16.7 µM]	-4	-1	-5
O=C1CC(c2cccc(F)c2)c2c(c3ccccc3[nH]c2=O)O1 (stereo not given)	43*	-6	-2	/	/	9
Cc1ccccc1OCc1occc1C(=O)Nc1cccc(-n2cnnn2)c1	0	-1	28	-10	1	-4
COc1ccc(C(=O)N2CCCC(CCC(=O)NCc3ccc(F)c(F)c3)C2)o1 (stereo not given)	43*	3	-1	18	-12	2
COc1cc2c(cc1OC)C(c1c(Cl)cccc1Cl)=NCC2	0	-1	60*	/	/	-6
CC(=O)Nc1ccc(NC2=C/C(=N/S(=O)(=O)c3cccs3)c3ccccc3C2=O)cc1	1	1	-8	70*	/	5
CN(Cc1ccc2nonc2c1)Cc1nc(CC2CC2)no1	43*	-7	-1	-9	/	5
CCN1CCN(S(=O)(=O)c2ccc(OC)c(NC(=O)c3ccccc3)c2)CC1	0	-1	5	/	-1	19
Cc1cccc(CN2CCN(C(C)C(=O)NC(C)c3ccccc3)CC2)c1 (stereo not given)	0	0	-10	-6	0	1
CC(C)(C)C(=O)/C(=C\c1cccc([N+](=O)[O-])c1)n1cncn1	/	/	/	96*	0	/
COc1ccc2[nH]cc(CCNC(=O)Nc3ccccc3)c2c1	0	-1	-6	/	-3	-8
O=C1[C@H]2[C@@H](c3ccc(F)cc3)N3C(=O)N(c4cccc(Br)c4)C(=O)[C@@]3(Cc3ccc(Cl)cc3)[C@H]2C(=O)N1C1CCCCC1	0	-3	59*	-6	3	18
CC(=O)n1cc(/C=N/NC(=O)c2ccc(Cl)cc2)c2ccccc21	0	-4	-14	7	-3	1
Cc1ccc2occ(C(c3nnnn3C3CCCC3)N3CCN(C(=O)c4ccco4)CC3)c(=O)c2c1 (stereo not given)	0	10	/	5	2	-6
Cc1cccc(C)c1NC(=O)C1(C)CN(S(C)(=O)=O)CC(=O)N1CCc1ccccc1F (stereo not given)	0	/	57*	/	/	-11
COc1ccc(CC(=O)NC(=S)Nc2cccc(C)c2)cc1	0	-3	-7	-4	/	-18
